ChEMBL document CHEMBL5724801, “EUbOPEN Chemogenomics Library - Multiplex” (2024)
Where “and” joins values, the source holds several entries; their conditions need not be identical. Equal entries are not always repeated.

System: HEK-293T
Assay: Multiplex assay against HEK293T
Type: toxicity, cell-based
Conditions: human
How it was run: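 Cells stained live at seeding with Hoechst33342, BioTracker Green Microtubule Cytoskeleton Dye, MitoTracker Red and Annexin V Alexa Fluor 680 were imaged on a CQ1 microscope at 37°C and 5% CO2 after compound addition. Their classification by CellPathfinder machine-learning gating ran from Hoechst high-intensity objects versus normal cells, to healthy, pyknosed or fragmented nuclei among normal cells, to mitotic or apoptotic among pyknosed cells. Tubulin, mitochondrial-mass and membrane-permeability phenotypes are per cents of healthy-nucleus cells.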

[1] = 12 h, 1 µM, compound concentration 1 uM
[2] = 12 h, 10 µM, compound concentration 10 uM
[3] = 24 h, 1 µM, compound concentration 1 uM
[4] = 24 h, 10 µM, compound concentration 10 uM
[5] = 48 h, 1 µM, compound concentration 1 uM
[6] = 48 h, 10 µM, compound concentration 10 uM

Cc1nn(C)c2nc(NNC(=O)Nc3cc(Cl)nc(Cl)c3)cc(C(C)C)c12
Population Apoptotic (%) [1]: 27% and 40% | Population Fragmented Nuclei (%) [1]: 5% | Population Healthy Nuclei (%) [1]: 77% and 81% | Population Hoechst High Intensity Objects (%) [1]: 5% and 2% | Population Membrane Permeable-Phenotype (%) [1]: 0% | Population Mitochondria Different-Phenotype (%) [1]: 37% and 59% | Population Mitotic Cells (%) [1]: 72% and 60% | Population Normal (%) [1]: 94% and 97% | Population Pyknosed Nuclei (%) [1]: 16% and 13% | Population Tubulin-Different-Phenotype (%) [1]: 26% and 25% | Total Cell Count [1]: 467 and 383 | Population Apoptotic (%) [2]: 55% and 46% | Population Fragmented Nuclei (%) [2]: 5% and 4% | Population Healthy Nuclei (%) [2]: 61% and 74% | Population Hoechst High Intensity Objects (%) [2]: 12% and 3% | Population Membrane Permeable-Phenotype (%) [2]: 1% | Population Mitochondria Different-Phenotype (%) [2]: 79% and 84% | Population Mitotic Cells (%) [2]: 44% and 53% | Population Normal (%) [2]: 88% and 96% | Population Pyknosed Nuclei (%) [2]: 32% and 21% | Population Tubulin-Different-Phenotype (%) [2]: 80% and 75% | Total Cell Count [2]: 300 and 396 | Population Apoptotic (%) [3]: 31% | Population Fragmented Nuclei (%) [3]: 9% and 6% | Population Healthy Nuclei (%) [3]: 78% and 82% | Population Hoechst High Intensity Objects (%) [3]: 3% and 1% | Population Membrane Permeable-Phenotype (%) [3]: 0% | Population Mitochondria Different-Phenotype (%) [3]: 27% and 37% | Population Mitotic Cells (%) [3]: 68% | Population Normal (%) [3]: 96% and 98% | Population Pyknosed Nuclei (%) [3]: 11% | Population Tubulin-Different-Phenotype (%) [3]: 20% and 19% | Total Cell Count [3]: 608 and 512 | Population Apoptotic (%) [4]: 59% and 55% | Population Fragmented Nuclei (%) [4]: 10% and 5% | Population Healthy Nuclei (%) [4]: 66% and 78% | Population Hoechst High Intensity Objects (%) [4]: 5% | Population Membrane Permeable-Phenotype (%) [4]: 0% | Population Mitochondria Different-Phenotype (%) [4]: 78% and 80% | Population Mitotic Cells (%) [4]: 40% and 44% | Population Normal (%) [4]: 94% and 95% | Population Pyknosed Nuclei (%) [4]: 22% and 16% | Population Tubulin-Different-Phenotype (%) [4]: 74% and 69% | Total Cell Count [4]: 321 and 440 | Population Apoptotic (%) [5]: 27% and 18% | Population Fragmented Nuclei (%) [5]: 12% and 13% | Population Healthy Nuclei (%) [5]: 78% and 81% | Population Hoechst High Intensity Objects (%) [5]: 3% and 2% | Population Membrane Permeable-Phenotype (%) [5]: 1% | Population Mitochondria Different-Phenotype (%) [5]: 17% and 25% | Population Mitotic Cells (%) [5]: 72% and 81% | Population Normal (%) [5]: 96% and 97% | Population Pyknosed Nuclei (%) [5]: 9% and 5% | Population Tubulin-Different-Phenotype (%) [5]: 16% and 19% | Total Cell Count [5]: 912 and 748 | Population Apoptotic (%) [6]: 62% and 45% | Population Fragmented Nuclei (%) [6]: 9% | Population Healthy Nuclei (%) [6]: 72% and 79% | Population Hoechst High Intensity Objects (%) [6]: 3% and 4% | Population Membrane Permeable-Phenotype (%) [6]: 0% | Population Mitochondria Different-Phenotype (%) [6]: 82% and 71% | Population Mitotic Cells (%) [6]: 37% and 55% | Population Normal (%) [6]: 96% and 95% | Population Pyknosed Nuclei (%) [6]: 18% and 10% | Population Tubulin-Different-Phenotype (%) [6]: 78% and 63% | Total Cell Count [6]: 387 and 593
